Measured values pooled from the literature.
Compare with care: the assays were run in different laboratories.
Target: Bone morphogenetic protein receptor type-2 (BMPR2, Homo sapiens, UniProt Q13873)
Residues used in one study (Q13873 27-1038): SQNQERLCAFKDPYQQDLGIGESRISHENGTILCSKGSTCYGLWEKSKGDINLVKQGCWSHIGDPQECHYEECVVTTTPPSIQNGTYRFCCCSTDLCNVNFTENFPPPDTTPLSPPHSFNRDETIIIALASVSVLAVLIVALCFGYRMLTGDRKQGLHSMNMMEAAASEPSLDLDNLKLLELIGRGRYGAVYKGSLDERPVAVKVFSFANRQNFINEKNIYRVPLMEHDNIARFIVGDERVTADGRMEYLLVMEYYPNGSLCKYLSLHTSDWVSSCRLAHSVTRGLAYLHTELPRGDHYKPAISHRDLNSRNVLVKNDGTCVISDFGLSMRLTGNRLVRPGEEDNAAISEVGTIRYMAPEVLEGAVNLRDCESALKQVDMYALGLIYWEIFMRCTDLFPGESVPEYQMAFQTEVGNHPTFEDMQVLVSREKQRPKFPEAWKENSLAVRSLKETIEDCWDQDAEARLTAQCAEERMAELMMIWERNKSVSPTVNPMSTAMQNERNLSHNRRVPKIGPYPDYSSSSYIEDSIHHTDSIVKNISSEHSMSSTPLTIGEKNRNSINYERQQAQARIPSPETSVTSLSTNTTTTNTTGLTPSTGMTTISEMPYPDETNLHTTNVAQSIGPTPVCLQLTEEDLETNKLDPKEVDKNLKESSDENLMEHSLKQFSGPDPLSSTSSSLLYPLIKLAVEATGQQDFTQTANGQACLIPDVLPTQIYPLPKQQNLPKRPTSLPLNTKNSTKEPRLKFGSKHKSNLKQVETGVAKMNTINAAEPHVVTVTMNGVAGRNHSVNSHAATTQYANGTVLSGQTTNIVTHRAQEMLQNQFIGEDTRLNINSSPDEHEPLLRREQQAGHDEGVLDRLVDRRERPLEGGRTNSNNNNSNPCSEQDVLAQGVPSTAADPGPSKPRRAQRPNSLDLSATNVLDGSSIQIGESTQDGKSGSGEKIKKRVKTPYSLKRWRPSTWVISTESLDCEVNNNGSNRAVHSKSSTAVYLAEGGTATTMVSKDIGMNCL

Compound | test | conditions | quantity | result
Cn1c2c(c3ccc(Cl)c(Cl)c31)C(C#N)C1(CCNCC1)NC2=O (racemic) | thermal stability, DSF | 10 µM | ΔTm | 0.3 °C
O=C(Nc1ccc(Oc2ccc(F)cc2)cc1)N1CCc2ncccc2[C@H]1c1ccc(F)cc1 | cell-free assay, competition with immobilised ligand | 1 µM | remaining binding | 96%
CN1CC(Oc2cnc(C#N)cc2-c2ccn3nc(NC(=O)C4CC4)cc3c2)C1 | enzyme activity, inhibitor | 1 µM | inhibition | 1%
O=C(CSc1nc2nccnc2c(=O)n1CCc1ccccc1)Nc1nccs1 | enzyme activity, inhibitor | 10 µM | inhibition | 17%
CS(=O)(=O)NCC[C@H](NC(=O)c1cncc2c1cnn2-c1ccc(F)cc1)c1ccnc(S(C)(=O)=O)c1 | cell-free assay, competition with immobilised ligand | 1 µM | remaining binding | 100%
Cn1c2c(c3ccccc31)C(C#N)C(C)(C)NC2=O (stereo not drawn) | thermal stability, DSF | 10 µM | ΔTm | 0.2 °C
C[C@@]1(Cc2ccc(C#N)cc2)C(=O)N(c2cc(Cl)cc(Cl)c2)c2ncc(C(=O)NC3(c4nc(C5CCC5)no4)CC3)n21 | cell-free assay, competition with immobilised ligand | 1 µM | remaining binding | 100%
Cn1cncc1C1=CN(c2ncnc3[nH]cnc23)CCS1 | enzyme activity, inhibitor, radiometric | 2 µM | inhibition | 74%
O=C(Nc1cnn(-c2csc(C(=O)NC3COC3)c2)c1)Nc1c(F)cccc1Cl | enzyme activity, inhibitor | 5 µM | remaining activity | 77.2%
Cn1c2c(Cl)c(Cl)ccc2c2cn[nH]c(=O)c21 | thermal stability, DSF | 10 µM | ΔTm | 2.9 °C
Cn1nc(C(F)(F)F)cc1-c1cnc(N2CCc3cc(S(=O)(=O)Nc4c(F)cc(Cl)cc4F)cc(N4CCCC4=O)c32)nc1 | cell-free assay, competition with immobilised ligand | 1 µM | remaining binding | 77%
COc1cc(Cl)c(C(=O)N[C@@H](CN[C@H]2CC[C@@H](N)CC2)Cc2ccc(C#N)cc2)cc1-c1ccc(CN[C@H](C)c2ccc(C)cc2)o1 | enzyme activity, inhibitor | 1 µM | remaining activity | 99%
